Source: ChEMBL document CHEMBL1149444, “Discovery of imidazo[1,2-b][1,2,4]triazines as GABA(A) alpha2/3 subtype selective agonists for the treatment of anxiety” (J Med Chem, 2006)
Calls of active or inactive are those of the source. The calls are words filed in the database; no cut-off is given here.

Tests used:
[1] = molecular target: T1, GABA-A receptor; alpha-5/beta-3/gamma-2 (Homo sapiens, UniProt P18507+P28472+P31644); experiment: Displacement of [3H] Ro15-1788 from recombinant human GABAA alpha-5 receptor plus beta3gamma2 expressed in L(tk-) cells; assay type: cell-based
T1 sequence (P18507 whole entry): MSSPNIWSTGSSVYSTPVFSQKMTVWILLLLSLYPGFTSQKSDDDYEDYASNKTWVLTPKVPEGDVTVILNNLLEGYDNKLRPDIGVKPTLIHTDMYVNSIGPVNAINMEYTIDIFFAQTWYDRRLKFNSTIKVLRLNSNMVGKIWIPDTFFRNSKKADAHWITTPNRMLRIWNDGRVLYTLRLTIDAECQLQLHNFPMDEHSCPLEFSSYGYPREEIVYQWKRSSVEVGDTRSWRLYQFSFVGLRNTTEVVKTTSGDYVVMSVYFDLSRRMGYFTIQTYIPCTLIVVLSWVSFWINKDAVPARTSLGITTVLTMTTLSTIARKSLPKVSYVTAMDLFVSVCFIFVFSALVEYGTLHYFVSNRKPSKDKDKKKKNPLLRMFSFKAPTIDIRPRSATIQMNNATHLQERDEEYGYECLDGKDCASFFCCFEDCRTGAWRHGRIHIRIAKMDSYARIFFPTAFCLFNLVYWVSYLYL
T1 sequence (P28472 whole entry): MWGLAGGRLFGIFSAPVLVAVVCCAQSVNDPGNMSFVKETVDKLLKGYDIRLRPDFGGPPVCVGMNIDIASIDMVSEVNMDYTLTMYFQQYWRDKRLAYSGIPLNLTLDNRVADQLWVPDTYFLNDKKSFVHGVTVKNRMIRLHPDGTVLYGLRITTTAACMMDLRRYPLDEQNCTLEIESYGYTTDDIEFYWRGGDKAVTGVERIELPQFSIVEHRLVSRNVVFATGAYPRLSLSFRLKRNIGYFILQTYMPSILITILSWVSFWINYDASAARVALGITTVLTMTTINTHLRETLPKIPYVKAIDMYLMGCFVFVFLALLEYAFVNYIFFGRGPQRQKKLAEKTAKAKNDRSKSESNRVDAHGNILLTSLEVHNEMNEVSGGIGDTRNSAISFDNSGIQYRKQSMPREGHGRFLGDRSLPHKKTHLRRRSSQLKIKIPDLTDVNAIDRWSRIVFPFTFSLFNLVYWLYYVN
T1 sequence (P31644 whole entry): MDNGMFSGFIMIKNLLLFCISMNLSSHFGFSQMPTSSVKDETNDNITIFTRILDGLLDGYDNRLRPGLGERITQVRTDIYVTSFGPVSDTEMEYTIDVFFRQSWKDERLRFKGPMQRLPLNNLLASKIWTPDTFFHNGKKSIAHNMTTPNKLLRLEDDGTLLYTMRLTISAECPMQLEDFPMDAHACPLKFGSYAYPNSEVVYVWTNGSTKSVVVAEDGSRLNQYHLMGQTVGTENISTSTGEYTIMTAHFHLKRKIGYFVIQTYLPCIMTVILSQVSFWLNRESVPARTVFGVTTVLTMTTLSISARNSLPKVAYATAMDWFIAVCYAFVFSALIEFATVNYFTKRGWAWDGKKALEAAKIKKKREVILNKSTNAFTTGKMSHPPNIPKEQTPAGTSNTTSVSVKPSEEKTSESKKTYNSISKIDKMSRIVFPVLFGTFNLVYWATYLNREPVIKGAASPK
In short: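 Inhibition of [3H]Ro15-1788 binding to human recombinant GABAA receptors stably expressed in L(tk-) cells, alpha subunit combined with beta3 and gamma2. Six to eight test concentrations spaced in half-log units. Ki reported as geometric mean of n = 2-12.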

[2] = molecular target: GABA-A receptor; alpha-5/beta-3/gamma-2 (Homo sapiens) (UniProt P18507+P28472+P31644); experiment: Efficacy against recombinant human GABAA alpha-5 receptor plus beta3gamma2 expressed in L(tk-) cells by whole cell patch clamp method relative to chlordiazepoxide; assay type: functional, cell-based
In short: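 Whole-cell patch clamp on L(tk-) cells stably expressing human alpha subunit plus beta3gamma2. GABA applied at an EC20-equivalent concentration. Modulation of that current measured across increasing test-compound concentrations. Efficacy is expressed relative to the maximal response to the full agonist chlordiazepoxide, set at 1.00.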

[3] = Half life in dog at 1 mg/kg, iv or 1 mg/kg, po; assay type: ADME, organism-based, Canis lupus familiaris; details: in vivo
In short: (§1)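 Pharmacokinetics in rat, dog or rhesus after 1 mg/kg iv and 1 mg/kg po dosing. Plasma clearance (mL/min/kg), half-life (h), volume of distribution (L/kg) and oral bioavailability (%) were derived.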

[4] = Volume of distribution in dog at 1 mg/kg, iv or 1 mg/kg, po; assay type: ADME, organism-based, Canis lupus familiaris; details: in vivo, read-out: Vdss; in short: as §1
[5] = molecular target: GABA-A receptor; alpha-1/beta-3/gamma-2 (Homo sapiens) (UniProt P14867+P18507+P28472); experiment: Efficacy against recombinant human GABAA alpha1 receptor plus beta3gamma2 expressed in L(tk-) cells by whole cell patch clamp method relative to chlordiazepoxide; assay type: functional, cell-based
In short: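 Whole-cell patch clamp on L(tk-) cells stably expressing the receptor (alpha plus beta3gamma2). GABA applied at an EC20-equivalent concentration. Modulation of the current measured with increasing test concentrations. Efficacy expressed relative to the maximal chlordiazepoxide response (set at 1.00) or as a percentage.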

[6] = Oral bioavailability in dog at 1 mg/kg, iv or 1 mg/kg, po; assay type: ADME, organism-based, Canis lupus familiaris; details: in vivo; in short: as §1
[7] = Volume of distribution in rhesus at 1 mg/kg, iv or 1 mg/kg, po; assay type: ADME, organism-based, Macaca mulatta; details: rhesus monkey, in vivo, read-out: Vdss; in short: as §1
Rattus norvegicus [8] = species: Rattus norvegicus; experiment: Plasma concentration in rat; assay type: ADME, organism-based; details: in vivo
In short: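 Central benzodiazepine receptor occupancy in rat after oral dosing, measured by displacement of [3H]Ro15-1788 binding. Plasma concentration was measured at the dose giving 50% occupancy.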

Rattus norvegicus [9] = experiment: Activity in rat elevated plus maze assay at 1 mg/kg, po; assay type: functional, organism-based; set-up: dose 1 mg/kg
In short: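 Rats given test compound orally 30 min before a 5 min elevated plus maze session; vehicle 0.5% methyl cellulose po. Read-out is time on open arms as percentage of total time. n = 18 per group. Significance versus vehicle at p < 0.05.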

[10] = Plasma clearance in dog at 1 mg/kg, iv or 1 mg/kg, po; assay type: ADME, organism-based, Canis lupus familiaris; in short: as §1

`CC(C)(O)c1cnn2c(-c3ccc(F)c(-c4c(F)cccc4C#N)c3)cnc2n1` gave a Ki [1] of 1.1 nM, an Efficacy [2] of 0.37% and a half-life [3] of 6.5 h. For the same compound, the Vd [4] was 1.9 L/kg, the Efficacy [5] was 3% and the bioavailability [6] was 22%. For the same compound, the Vd [7] was 2.1 L/kg, the concentration (Rattus norvegicus [8]) was 56 nM and the Activity (Rattus norvegicus [9]) was “Active”. The clearance [10] was 4.6 mL/min/kg.
